According to ChEMBL document CHEMBL4610005, “Discovery of a new class of PROTAC BRD4 degraders based on a dihydroquinazolinone derivative and lenalidomide/pomalidomide” (Bioorg Med Chem, 2020):
Active and inactive are the calls of the source. The calls are words filed in the database; no cut-off is given here.

Experiments:
[1] = biological target: T1, Bromodomain-containing protein 4 (Homo sapiens, UniProt O60885); conditions: at 500 nM
[2] = biological target: T1, Bromodomain-containing protein 4
Raji = experiment: Antiproliferative activity against human Raji cells assessed as reduction in cell viability at 2.5 uM incubated for 72 hrs by cell titer glo assay; assay type: functional, cell-based
How it was run: (§1)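 Cells seeded and held 24 h at 37 °C, 5% CO2, then exposed to compound at a single 2.5 μM for 72 h under the same conditions. Viability was read by CellTiter-Glo luminescence after 10 min shaking and 2 min signal stabilisation at room temperature. Percent inhibition is the mean of three independent experiments.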

HL-60 = experiment: Antiproliferative activity against human HL60 cells assessed as reduction in cell viability at 2.5 uM incubated for 72 hrs by cell titer glo assay; assay type: functional, cell-based
How it was run: as §1

THP-1 [3] = experiment: Antiproliferative activity against human THP1 cells assessed as reduction in cell viability at 2.5 uM incubated for 72 hrs by cell titer glo assay; assay type: functional, cell-based
How it was run: as §1

THP-1 [4] = experiment: Antiproliferative activity against human THP1 cells assessed as reduction in cell viability incubated for 72 hrs by cell titer glo assay; assay type: functional, cell-based; conditions: THP-1, 72 h
How it was run: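 THP-1 cells were seeded and held 24 h at 37 °C, 5% CO2, then given serially diluted compound in medium for 72 h. Proliferation was read by CellTiter-Glo luminescence. IC50 was fitted from the dose-response and reported as mean ± SD of three independent assays.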

[5] = biological target: T1, Bromodomain-containing protein 4; remark: listed apart in the source
[6] = biological target: T2, Protein cereblon/Bromodomain-containing protein 4 (Homo sapiens) (UniProt O60885+Q96SW2); experiment: Protac activity at CRBN/BRD4 in human THP1 cells assessed as decrease in c-Myc suppression at 1 uM incubated for 3 hrs by Western blot analysis; assay type: cell-based; conditions: THP-1
T2 sequence (Q96SW2 whole entry, looked up, other chains not shown): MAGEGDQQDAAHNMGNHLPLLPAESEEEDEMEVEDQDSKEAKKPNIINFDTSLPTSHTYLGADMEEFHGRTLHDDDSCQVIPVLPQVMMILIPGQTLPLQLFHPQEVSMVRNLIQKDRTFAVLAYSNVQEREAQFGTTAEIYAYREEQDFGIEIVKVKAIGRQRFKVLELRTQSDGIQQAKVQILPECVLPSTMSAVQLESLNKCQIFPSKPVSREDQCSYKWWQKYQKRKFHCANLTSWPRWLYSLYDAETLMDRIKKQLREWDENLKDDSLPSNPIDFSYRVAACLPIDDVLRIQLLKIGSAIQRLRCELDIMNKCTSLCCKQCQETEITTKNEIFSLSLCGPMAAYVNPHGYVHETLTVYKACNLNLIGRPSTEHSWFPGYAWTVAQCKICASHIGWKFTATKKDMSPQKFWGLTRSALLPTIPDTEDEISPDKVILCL
How it was run: (§2)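 THP-1 cells were plated at 2×10^6 cells/well and treated for 3 h. Lysis was in RIPA buffer with protease inhibitors. 30 μg of lysate per lane was run on SDS-PAGE and blotted to PVDF. Membranes were probed with antibodies to BRD4 and c-Myc, with GAPDH as loading control.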

[7] = biological target: T2, Protein cereblon/Bromodomain-containing protein 4 (Homo sapiens); experiment: Protac activity at CRBN/BRD4 in human THP1 cells assessed as increase in BRD4 degradation at 3 uM incubated for 3 hrs by Western blot analysis; assay type: cell-based; conditions: THP-1
How it was run: as §2

SMILES | inhibition [1] [%] | IC50 [2] [nM] | inhibition (Raji) | inhibition (HL-60) | inhibition (THP-1 [3]) | IC50 (THP-1 [4]) [nM] | IC50 [5] [nM] | Activity [6] | Activity [7]
Cc1noc(C)c1-c1ccc2c(c1)C(c1ccccc1)N(CC(=O)NCCCC(=O)Nc1cccc3c1CN(C1CCC(=O)NC1=O)C3=O)C(=O)N2C (stereo unspecified) | 89 | 138 | – | – | – | – | – | – | –
Cc1noc(C)c1-c1ccc2c(c1)C(c1ccccc1)N(Cc1cn(CCOCCOCCOCC(=O)Nc3cccc4c3C(=O)N(C3CCC(=O)NC3=O)C4=O)nn1)C(=O)N2C (stereo unspecified) | 86 | 68.5 | Active | Active | Active | 1750 | – | – | –
Cc1noc(C)c1-c1ccc2c(c1)C(c1ccccc1)N(Cc1cn(CCOCCOCCOCC(=O)Nc3cccc4c3CN(C3CCC(=O)NC3=O)C4=O)nn1)C(=O)N2C (stereo unspecified) | 100 | 22.1 | Active | Active | Active | – | – | – | –
Cc1noc(C)c1-c1ccc2c(c1)C(c1ccccc1)N(CC(=O)NCCCCCCC(=O)Nc1cccc3c1CN(C1CCC(=O)NC1=O)C3=O)C(=O)N2C (stereo unspecified) | 100 | 80.6 | – | – | – | – | – | – | –
Cc1noc(C)c1-c1ccc2c(c1)C(c1ccccc1)N(C)C(=O)N2 (stereo unspecified) | – | – | – | – | – | – | 44 | – | –
Cc1sc2c(c1C)C(c1ccc(Cl)cc1)=N[C@@H](CC(=O)OC(C)(C)C)c1nnc(C)n1-2 | – | – | Active | Active | Active | – | – | – | –
Cc1noc(C)c1-c1ccc2c(c1)C(c1ccccc1)N(CCCCCCC(=O)Nc1cccc3c1CN(C1CCC(=O)NC1=O)C3=O)C(=O)N2C (stereo unspecified) | 96 | 118 | – | – | – | – | – | – | –
Cc1noc(C)c1-c1ccc2c(c1)C(c1ccccc1)N(CCCCCC(=O)Nc1cccc3c1CN(C1CCC(=O)NC1=O)C3=O)C(=O)N2C (stereo unspecified) | 93 | 135 | – | – | – | – | – | – | –
Cc1noc(C)c1-c1ccc2c(c1)C(c1ccccc1)N(CC(=O)NCCCCCCCC(=O)Nc1cccc3c1CN(C1CCC(=O)NC1=O)C3=O)C(=O)N2C (stereo unspecified) | 96 | 68.3 | – | – | – | – | – | – | –
Cc1noc(C)c1-c1ccc2c(c1)C(c1ccccc1)N(Cc1cn(CCOCCOCCOCCOCC(=O)Nc3cccc4c3C(=O)N(C3CCC(=O)NC3=O)C4=O)nn1)C(=O)N2C (stereo unspecified) | 60 | 173 | – | – | – | – | – | – | –
Cc1noc(C)c1-c1ccc2c(c1)C(c1ccccc1)N(CC(=O)NCCCCCC(=O)Nc1cccc3c1CN(C1CCC(=O)NC1=O)C3=O)C(=O)N2C (stereo unspecified) | 98 | 99.1 | – | – | – | – | – | – | –
Cc1noc(C)c1-c1ccc2c(c1)C(c1ccccc1)N(CC(=O)NCCCCC(=O)Nc1cccc3c1CN(C1CCC(=O)NC1=O)C3=O)C(=O)N2C (stereo unspecified) | 91 | 134 | – | – | – | – | – | – | –
Cc1noc(C)c1-c1ccc2c(c1)C(c1ccccc1)N(CC(=O)NCCC(=O)Nc1cccc3c1CN(C1CCC(=O)NC1=O)C3=O)C(=O)N2C (stereo unspecified) | 94 | 132 | – | – | – | – | – | – | –
Cc1noc(C)c1-c1ccc2c(c1)C(c1ccccc1)N(Cc1cn(CCOCC(=O)Nc3cccc4c3CN(C3CCC(=O)NC3=O)C4=O)nn1)C(=O)N2C (stereo unspecified) | 99 | 14.2 | Active | Active | Active | 1830 | – | – | –
Cc1noc(C)c1-c1ccc2c(c1)C(c1ccccc1)N(Cc1cn(CCOCCOCCOCCOCC(=O)Nc3cccc4c3CN(C3CCC(=O)NC3=O)C4=O)nn1)C(=O)N2C (stereo unspecified) | 100 | 22.6 | Active | Active | Active | – | – | – | –
Cc1noc(C)c1-c1ccc2c(c1)C(c1ccccc1)N(Cc1cn(CCOCC(=O)Nc3cccc4c3C(=O)N(C3CCC(=O)NC3=O)C4=O)nn1)C(=O)N2C (stereo unspecified) | 99 | 41.8 | Active | Active | Active | 810 | – | Active | –
Cc1noc(C)c1-c1ccc2c(c1)C(c1ccccc1)N(Cc1cn(CCOCCOCC(=O)Nc3cccc4c3CN(C3CCC(=O)NC3=O)C4=O)nn1)C(=O)N2C (stereo unspecified) | 100 | 15.4 | Active | Active | Active | – | – | – | –
Cc1noc(C)c1-c1ccc2c(c1)C(c1ccccc1)N(Cc1cn(CCOCCOCC(=O)Nc3cccc4c3C(=O)N(C3CCC(=O)NC3=O)C4=O)nn1)C(=O)N2C (stereo unspecified) | 93 | 67.7 | Active | Active | Active | 1660 | – | – | –
Cc1noc(C)c1-c1ccc2c(c1)C(c1ccccc1)N(CCCCC(=O)Nc1cccc3c1CN(C1CCC(=O)NC1=O)C3=O)C(=O)N2C (stereo unspecified) | 90 | 144 | – | – | – | – | – | – | –
Cc1noc(C)c1-c1ccc2c(c1)C(c1ccccc1)NC(=O)N2C (stereo unspecified) | 100 | 46.4 | Active | Active | Active | 3260 | – | – | inactive
